Screening data from PubChem.
A selection: hits, their analogues and other compounds. The true share with any hit is near 2.6%.
procasp7 counter – counter-screen: procaspase-7 (human) activation. recombinant procaspase-7, Ac-DEVD-pNA absorbance 405 nm; D23A/D198A/D206A triple mutant, cannot self-cleave; scale: DMSO 0, 5 µM enzyme 100. actives 0.093% (n = 330,000). activation, % at 8.5 µM;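 active = percent activation above the screen-wide mean plus 3 SD, cut at about 25% in these data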
Target sequence (P55210 whole entry D23A/D198A/D206A): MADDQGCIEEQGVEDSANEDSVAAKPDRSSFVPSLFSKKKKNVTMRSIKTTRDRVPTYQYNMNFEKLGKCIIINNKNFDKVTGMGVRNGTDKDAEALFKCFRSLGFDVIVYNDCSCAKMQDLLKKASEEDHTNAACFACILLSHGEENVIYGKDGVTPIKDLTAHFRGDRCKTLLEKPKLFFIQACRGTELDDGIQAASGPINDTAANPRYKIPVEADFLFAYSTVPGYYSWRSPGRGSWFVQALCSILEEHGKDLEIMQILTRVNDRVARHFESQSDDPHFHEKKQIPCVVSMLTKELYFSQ
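System: Procaspase-7 triple mutant (PC-7 D3A); measure: % activation from two-timepoint absorbance difference, scaled to controls; times: 1 h compound preincubation, 2 h substrate cleavage, 25 °C; also added: Ac-DEVD-pNA substrate, 400 µM as added; measured by: Epi-absorbance of released pNA at 405 nm, two timepoints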
AHR act – activators of human aryl hydrocarbon receptor | AHR-responsive luciferase reporter cells, luminescence | activation, % at 5 µM | actives 2.5% (n = 320,000) | P35869; in the data active = activation above about 47%;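 also: 0% = vehicle wells and 100% = reference agonist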
PolyA inhibitor – inhibitors of polyadenylation in S. cerevisiae; S. cerevisiae SKY197-pL101 polyadenylation reporter, beta-gal luminescence; efflux-impaired pdr1/pdr3 knockout yeast; score 100 = 6 SD above DMSO; activity score, % at 12 µM; actives 0.02% (n = 300,000); AID 1875;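 active = lowest replicate activity score at least 50, where 100 means six control SD above control mean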;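 also: yeast exposed to compound for 9 h at 30 °C; higher score means more reporter readthrough which indicates perturbed polyadenylation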
proCasp3 act – activators of human procaspase-3. recombinant procaspase-3 D3A, Ac-DEVD-pNA absorbance 405 nm. activation, % at 8.5 µM. actives 0.11% (n = 330,000). AID 463141;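 active = activation above the mean of all tested compounds plus 3 SD, cut at about 21% in these data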;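 also: 0% = DMSO alone and 100% = DMSO wells spiked with extra 5 µM PC-3 D3A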
Target sequence (P42574 whole entry D9A/D28A/D175A): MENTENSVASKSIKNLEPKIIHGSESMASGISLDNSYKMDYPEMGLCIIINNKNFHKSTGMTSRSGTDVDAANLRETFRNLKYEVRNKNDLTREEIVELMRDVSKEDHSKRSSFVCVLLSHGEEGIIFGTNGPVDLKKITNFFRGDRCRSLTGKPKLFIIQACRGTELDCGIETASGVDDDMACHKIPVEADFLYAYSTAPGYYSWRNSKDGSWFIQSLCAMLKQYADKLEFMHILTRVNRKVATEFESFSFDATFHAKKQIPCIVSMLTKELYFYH
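Test system: Procaspase-3 D3A mutant, all three cleavage aspartates alanine | Dosing: Single dose, 8.5 µM nominal compound, 0.8% DMSO | Schedule: 1 h preincubation, 2 h reaction | Technique: 405 nm absorbance of p-nitroaniline, reads at 0 and 120 min | Repeats: One well per compound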
* = called active by the depositor; u = inconclusive; x = no result shown.

SMILES	procasp7 counter	AHR act	PolyA inhibitor	proCasp3 act
Cc1cnc(C(=O)OCC(=O)Nc2ncc(Cl)cc2Cl)cn1	-4	3	x	0
COc1ccc(S(=O)(=O)N(C)c2ccc(C(=O)Nc3cccnc3)cc2)cc1	0	27	-11	4
Cc1ccc(-c2cc(=O)c3cc(F)ccc3[nH]2)cc1	0	22	-5	2
O=C(CCl)N(Cc1cc(=O)[nH]c2ccccc12)c1ccccc1	-6	11	-13	6
O=C(COC(=O)c1c(F)cccc1F)Nc1ccc(N2CCCCC2)cc1	-4	0	x	1
CCOC(=O)c1oc2ccccc2c1NC(=O)C(C)(C)C	8	4	-9	0
O=c1oc2ccc(Br)cc2cc1-c1nc2ccccc2o1	-8	7	-18	11
Cc1oc2ccc(OC(=O)N3CCOCC3)cc2c1C(=O)OC(C)C	-10	47*	29	2
CCOC(=O)c1c(C)nc(-c2ccccc2)nc1NC(=O)CC	-4	47*	1	-1
CCOC(=O)N/N=C\c1ccc(OC(=O)c2ccco2)cc1	6	2	-3	3
O=C(/C=C/c1ccco1)Nc1ccc2c(c1)OCO2	6	72*	-2	-4
CC(=NCCCn1ccnc1)C1=C(O)c2ccccc2C1=O	-1	23	11	0
O=C(Nc1nccs1)c1cccc2ccccc12	15	31	-8	6
O=C(NC(=S)Nc1ccc2c(c1)OCO2)c1ccc(Cl)cc1	-23	53*	14	-10
COc1ccc(NC(=O)c2sc(SCc3ccccc3)nc2N)cc1	0	48*	-15	-12
Cc1ccc2nc(/C(C#N)=C\c3cc(O)ccc3[N+](=O)[O-])[nH]c2c1	-16	25	-17	-10
COc1ccccc1NC(=O)c1csc2c1CCC(C)C2 (stereo not drawn)	0	55*	-13	3
O=[N+]([O-])c1ccc(/C=N/NC(=S)Nc2ccccc2F)o1	-12	10	-9	-3
CCOc1c2ccc(C(=O)NCC34CC5CC(CC(C5)C3)C4)cc2nn1CC	-1	51*	13	-3
Cc1nccc(-c2ccc3c(c2)OCO3)n1	3	58*	17	0
N=C1/C(=C\c2ccc(-c3cccc(Cl)c3)o2)C(=O)N=C2SC=C(c3ccccc3)N12	-14	49*	6	-11
COc1ccc(OC)c(S(=O)(=O)N2CCC(C(=O)N3CCCCCC3)CC2)c1	-5	1	14	-12
Cc1ccc2c(c1)N1C(=O)c3ccccc3C1C1=C(CC(C)(C)CC1=O)N2 (stereo not drawn)	-4	50*	9	0
O=c1c2ccccc2c(C=Nc2cccc(O)c2)c(O)n1-c1ccc2c(c1)OCO2	-10	-4	-13	-7
CCCCOc1cccc(C(=O)Nc2ccc(NC(=O)c3ccco3)cc2)c1	8	-2	0	2
SMILES	procasp7 counter	AHR act	PolyA inhibitor	proCasp3 act
CCOC(=O)c1c(C)n(C)c2ccc(OC)c([N+](=O)[O-])c12	10	55*	-9	-3
CC1=C(C(=O)Nc2ccc(C)cc2)C(c2ccco2)NC(=O)N1 (stereo not drawn)	1	2	-1	0
CC(C)c1ccc(CNc2ccc3c(c2)ncn3C)cc1	-7	63*	-3	-3
COc1cc([N+](=O)[O-])ccc1NC(=S)NNC(=O)c1ccc2c(c1)OCO2	-17	39	-15	-21
CCCn1c(-c2ccc(OC)cc2)nc2ccccc21	-8	25	-13	2
COc1cc(C(=O)OCC(=O)N2CCC(C)CC2)cc2c1OCCO2	6	0	x	15
CCN(C(=O)CCS(=O)(=O)c1cccc2nonc12)c1ccc(F)cc1	8	-1	4	2
Cc1nc(N)sc1-c1csc(Nc2ccccn2)n1	x	x	8	x
Cc1ccc(NC(=O)c2cc(=O)[nH]c3ccccc23)cc1	8	76*	-8	5
O=C(Nc1ncc2c(n1)-c1ccccc1CC2)C1CC1	-9	76*	3	-3
COc1ccccc1NC(=O)c1c([N+](=O)[O-])cnn1C	-1	61*	-1	2
CCCCOc1ccc(NC2=NC3(CCCC3)N=C(N)N2)cc1	-5	17	6	7
O=C1C(C=NCCCn2ccnc2)=C(O)c2ccccc21	-8	48*	4	-3
O=C(NCc1nnc2c(C(F)(F)F)cc(Cl)cn12)c1ccc2c(c1)OCO2	-1	52*	2	0
Cc1[nH]c2ccccc2c1C(=O)COc1ccccc1F	7	63*	18	2
O=C(C1CC=CCC1)N1CCC(CO)(Cc2ccc(Cl)cc2)CC1 (stereo not drawn)	-1	-1	-13	3
Clc1ccc(OCCn2ccnc2)c2ccccc12	11	74*	1	-7
COc1cc(NC(=O)c2cccc(Cl)c2)c(OC)cc1NC(=O)CN1CCCCC1	7	71*	3	-4
CC1CC(C)(C)NC(=S)N1CCC(=O)N1CCc2ccccc2C1 (stereo not drawn)	-1	2	8	6
COc1ccc(-c2nn(-c3ccccc3)cc2/C=N/Nc2ccc3ccccc3n2)cc1OC	-4	49*	-9	-29
COc1cccc(CNc2nc3ccccc3n2CCN2CCCCC2)c1OC	2	4	x	3
COc1cccc(C(=O)O/N=C(\N)c2ccc(C)cc2)c1	13	68*	-4	8
Cc1ccc2[nH]c3c(NCc4ccco4)ncnc3c2c1	-8	57*	u	-1
Oc1[nH]c2ccccc2c1C=Nc1ccc2c(c1)OCO2	-15	58*	-32	-8
CCOC(=O)Cc1csc(NC(=S)NC(=O)CC(C)C)n1	0	-1	-38	-4
SMILES	procasp7 counter	AHR act	PolyA inhibitor	proCasp3 act
COc1cccc(/C=N\NC(=O)c2sc(N)nc2C)c1OC	8	60*	-8	-8
CCN(CC(=O)Nc1ccc2c(c1)OCCO2)C(=O)c1cc(=O)[nH]c2ccccc12	8	2	10	-9
CN(C)c1ccc(NC(=O)c2cccc(C(=O)Nc3ccc(N(C)C)cc3)n2)cc1	-3	68*	-11	-3
Cc1sc(NC(=O)c2c(F)cccc2F)nc1-c1ccccc1	-8	65*	1	-6
Cc1ccc(N/C=C(\C#N)c2ccc(OCCCF)cc2)cc1	1	53*	-4	4
O=C(NCC1CCCO1)c1cc(-c2ccco2)nc2ccccc12 (stereo not drawn)	-37	19	5	-22
Cc1nc(Nc2cccc(Cl)c2)c2oc3ccccc3c2n1	6	38	-77	4
CCCCNC(=S)N(C)/N=C/c1c(C)[nH]c2ccccc12	4	71*	-2	8
CSc1ccccc1NC(=O)c1cnc2scc(C)n2c1=O	9	65*	-9	-3
O=c1[nH]c(CSc2nc3ccccc3s2)nc2cc(Cl)ccc12	-10	53*	-10	-15
CCc1ccc(N/C(N)=N/c2nc(CSc3ncccn3)cc(=O)[nH]2)cc1	10	50*	-7	8
CN(C)C=Nc1ccc2nc3c(cc2c1)[nH]c1ccccc13	3	71*	-36	6
COc1cc(-c2nc3ccc4ccccc4c3c3c2CCC3)ccc1O	-3	72*	-17	-6
